The source of these data is the array DNA melting data of Ke et al. (doi:10.1101/2024.01.08.574731).

Data set [1] is described as follows: folding enthalpy; higher = less favourable; fluorescence melt of hairpins on a sequencing array, two-state fit. Conditions: sodium 0.088 M. A digest of the protocol: (§1)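 With Cy3 and quencher oligos annealed, library hairpins on a sequenced MiSeq flow cell were imaged for Cy3 fluorescence in 50 mM Na-HEPES pH 8.0, 25 mM NaCl, in 2.5 °C steps up to 60 °C. Melting temperature and folding enthalpy were derived from bootstrapped two-state fits of signals normalised to pre-quench Cy3 and to control constructs. Four replicates were combined by inverse variance, with fitted temperatures raised by 9.35 °C to match UV melts.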

Data set [2] in a line: melting temperature; fluorescence melt of hairpins on a sequencing array, two-state fit, raised by 9.35 °C to match UV melts. The conditions noted are these: sodium 0.088 M. An outline of the steps: as §1

As for TAGGTGAAAACCTA (((((....))))), the folding enthalpy in data set [1] was -15.4 kcal/mol. Also, in data set [2], the Tm worked out at 41.1 °C.
As to TCAATGAAAATTGA (((((....))))), the folding enthalpy in data set [1] is -9.78 kcal/mol. Moreover, the Tm in data set [2] is 25 °C.
Taken in the same sequence, the figures for TCAGGGAAACCTGA (((((....))))) were -22.8 kcal/mol and 41.8 °C.
In the case of TCCAAGAAATTGGA (((((....))))), in data set [1], the folding enthalpy is -10.5 kcal/mol. In addition, the Tm in data set [2] is 31.2 °C.
With TCCATGAAAATGGA (((((....))))), in data set [1], the folding enthalpy was -17.1 kcal/mol. The Tm in data set [2] turned out to be 42.2 °C.
As for TCCCTGAAAAGGGA (((((....))))), in data set [1], the folding enthalpy was -15.6 kcal/mol. Further, the Tm in data set [2] came out at 48.3 °C.
Turning to TCGGGGAAACCCGA (((((....))))), the folding enthalpy in data set [1] is -22.8 kcal/mol. Moreover, the Tm in data set [2] was found to be 53.3 °C.
As to TGACAGAAATGTCA (((((....))))), the folding enthalpy in data set [1] is -20.1 kcal/mol. Besides, the Tm in data set [2] came out at 42.1 °C.
Regarding TGAGCGAAAGCTCA (((((....))))), the folding enthalpy in data set [1] is -12.8 kcal/mol. In addition, the Tm in data set [2] came to 67.6 °C.
In the case of TGATTGAAAAATCA (((((....))))), in data set [1], the folding enthalpy was -10.1 kcal/mol. In addition, the Tm in data set [2] is 27.4 °C.
Taken in the same sequence, the figures for TGCCAGAAATGGCA (((((....))))) were -16.5 kcal/mol and 55.1 °C.
TGCGAGAAATCGCA (((((....))))): in data set [1], the folding enthalpy was -18.2 kcal/mol. Further, in data set [2], the Tm stood at 54.3 °C.
As for TGCTAGAAATAGCA (((((....))))), the folding enthalpy in data set [1] was -14.6 kcal/mol. For the same sequence, the Tm in data set [2] was found to be 41.2 °C.
Turning to TGGAGGAAACTCCA (((((....))))), in data set [1], the folding enthalpy is -17.4 kcal/mol. In data set [2], the Tm is 46 °C.
Taken in the same sequence, the figures for TGGCTGAAAAGCCA (((((....))))) were -18.4 kcal/mol and 57.9 °C.
In the case of TGGGGGAAACCCCA (((((....))))), the folding enthalpy in data set [1] was -17.2 kcal/mol. Also, the Tm in data set [2] came to 53.5 °C.
Turning to TGGTTGAAAAACCA (((((....))))), the folding enthalpy in data set [1] was -15.1 kcal/mol. Further, in data set [2], the Tm was 47 °C.
Taken in the same sequence, the figures for TGTACGAAAGTACA (((((....))))) were -14.6 kcal/mol and 54.7 °C.
Take TTAACGAAAGTTAA (((((....))))): the folding enthalpy in data set [1] was -14 kcal/mol. The Tm in data set [2] amounted to 41.1 °C.
As for TTCCAGAAATGGAA (((((....))))), in data set [1], the folding enthalpy is -9.36 kcal/mol. In addition, the Tm in data set [2] amounted to 31 °C.
Consider TTCCGGAAACGGAA (((((....))))), for which the folding enthalpy in data set [1] is -18.6 kcal/mol. In addition, in data set [2], the Tm worked out at 48.7 °C.
TTCGAGAAATCGAA (((((....))))): in data set [1], the folding enthalpy is -12.4 kcal/mol. Besides, in data set [2], the Tm was found to be 37.9 °C.
As for TTGCTGAAAAGCAA (((((....))))), the folding enthalpy in data set [1] is -16.2 kcal/mol. The Tm in data set [2] came to 49.2 °C.
As for TTGTTGAAAAACAA (((((....))))), the folding enthalpy in data set [1] was -11.4 kcal/mol. For the same sequence, in data set [2], the Tm was 30.7 °C.
In the case of TTTCGGAAACGAAA (((((....))))), the folding enthalpy in data set [1] is -18.3 kcal/mol. Moreover, the Tm in data set [2] was determined as 40.6 °C.
In the case of TTTGCGAAAGCAAA (((((....))))), the folding enthalpy in data set [1] is -17.4 kcal/mol. The Tm in data set [2] was 54.3 °C.
Taken in the same sequence, the figures for TTTTGGAAACAAAA (((((....))))) were -9.86 kcal/mol and 27.4 °C.
